Data taken from ChEMBL document CHEMBL3352043, “Discovery of small-molecule inhibitors selectively targeting the DNA-binding domain of the human androgen receptor” (J Med Chem, 2014).
The source made the active and inactive calls. No cut-off for these calls is given here.

Columns and labels:
[1] = molecular target: T1, Progesterone receptor (Homo sapiens) (UniProt P06401); experiment: Inhibition of progesterone receptor (unknown origin) transcriptional activity at […]
T1 sequence (whole entry): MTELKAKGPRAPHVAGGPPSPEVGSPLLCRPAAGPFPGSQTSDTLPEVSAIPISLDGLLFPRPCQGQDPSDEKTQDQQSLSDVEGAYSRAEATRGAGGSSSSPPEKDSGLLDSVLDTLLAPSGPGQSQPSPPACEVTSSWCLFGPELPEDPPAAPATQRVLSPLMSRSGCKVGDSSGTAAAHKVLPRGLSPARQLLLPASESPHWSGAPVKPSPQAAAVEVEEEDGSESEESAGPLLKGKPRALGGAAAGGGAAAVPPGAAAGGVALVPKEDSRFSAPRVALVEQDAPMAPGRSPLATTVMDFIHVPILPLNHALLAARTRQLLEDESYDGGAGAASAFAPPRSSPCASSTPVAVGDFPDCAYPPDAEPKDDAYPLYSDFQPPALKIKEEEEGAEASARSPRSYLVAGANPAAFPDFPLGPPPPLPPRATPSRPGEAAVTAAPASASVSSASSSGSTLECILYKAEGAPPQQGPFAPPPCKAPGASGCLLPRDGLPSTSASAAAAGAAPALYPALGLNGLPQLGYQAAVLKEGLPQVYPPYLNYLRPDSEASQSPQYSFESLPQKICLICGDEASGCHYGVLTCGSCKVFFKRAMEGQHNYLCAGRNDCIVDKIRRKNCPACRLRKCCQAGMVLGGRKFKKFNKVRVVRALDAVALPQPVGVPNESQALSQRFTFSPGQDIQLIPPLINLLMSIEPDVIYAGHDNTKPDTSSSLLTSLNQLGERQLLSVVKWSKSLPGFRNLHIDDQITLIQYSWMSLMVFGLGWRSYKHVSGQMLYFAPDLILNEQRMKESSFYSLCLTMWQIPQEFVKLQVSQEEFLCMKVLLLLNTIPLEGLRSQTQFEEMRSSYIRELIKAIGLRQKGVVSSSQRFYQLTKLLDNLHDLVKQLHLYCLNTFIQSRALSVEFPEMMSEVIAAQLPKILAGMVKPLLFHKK
Summary of the method: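 PC3 cells were starved 5 days in RPMI 1640 with 5% charcoal-stripped serum. They were cotransfected with GR or PR plasmid plus 50 ng ARR3tk-luciferase, and 48 h later treated with compound for 24 h. Stimulation was 1 nM dexamethasone (GR) or progesterone (PR). Luciferase luminescence was read from cell lysates.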

[2] = molecular target: T2, Androgen receptor (Homo sapiens) (UniProt P10275); experiment: Inhibition of androgen receptor V7 (unknown origin) expressed in human PC3 cells assessed as inhibition of transcription activity after 24 hrs by luciferase reporter gene assay; type: cell-based; details: PC-3
T2 sequence (whole entry): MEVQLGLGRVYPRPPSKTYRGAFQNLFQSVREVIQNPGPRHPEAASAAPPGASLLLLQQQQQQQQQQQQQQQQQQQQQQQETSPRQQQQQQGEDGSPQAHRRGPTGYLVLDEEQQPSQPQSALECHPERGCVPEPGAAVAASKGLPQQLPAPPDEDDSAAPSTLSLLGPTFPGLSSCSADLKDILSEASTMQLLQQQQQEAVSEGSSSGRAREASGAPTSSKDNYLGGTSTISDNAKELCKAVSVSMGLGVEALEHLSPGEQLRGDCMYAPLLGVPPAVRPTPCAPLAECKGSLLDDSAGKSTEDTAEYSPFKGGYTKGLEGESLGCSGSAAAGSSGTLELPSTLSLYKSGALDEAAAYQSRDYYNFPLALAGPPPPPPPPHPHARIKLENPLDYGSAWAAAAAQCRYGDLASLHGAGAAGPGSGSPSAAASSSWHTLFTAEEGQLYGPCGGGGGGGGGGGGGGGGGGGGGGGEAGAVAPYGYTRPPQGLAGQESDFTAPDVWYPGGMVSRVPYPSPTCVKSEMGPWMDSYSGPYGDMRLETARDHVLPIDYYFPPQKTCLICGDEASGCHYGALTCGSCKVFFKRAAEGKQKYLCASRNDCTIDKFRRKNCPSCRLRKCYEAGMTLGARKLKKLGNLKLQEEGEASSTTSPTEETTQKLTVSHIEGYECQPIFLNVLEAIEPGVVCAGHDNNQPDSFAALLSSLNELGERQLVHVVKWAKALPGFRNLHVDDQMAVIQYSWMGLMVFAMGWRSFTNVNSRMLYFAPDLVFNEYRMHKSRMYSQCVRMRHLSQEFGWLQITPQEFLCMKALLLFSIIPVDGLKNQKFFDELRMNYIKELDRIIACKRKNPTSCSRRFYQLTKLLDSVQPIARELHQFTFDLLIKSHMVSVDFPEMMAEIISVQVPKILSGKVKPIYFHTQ
Summary of the method: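 PC3 cells were starved 5 days in RPMI 1640 with 5% charcoal-stripped serum and seeded at 5000 cells/well. After 24 h they were cotransfected with AR-V7 or hAR mutant plasmid plus 50 ng ARR3tk-luciferase. At 48 h post-transfection, compounds were added for 24 h with 0.1 nM R1881. Luminescence was read from passive-lysis-buffer lysates; mutant tests used 10 μM.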

[3] = Stability of the compound in RPMI plus 5% charcoal stripped serum media after 1 hr by MS analysis; type: physicochemical
[4] = Growth inhibition of AR-negative human PC3 cells after 3 days by MTS assay; type: cell-based; details: pc-3, 72 h
[5] = tested on: LNCaP; experiment: Growth inhibition of AR-dependent human LNCAP cells after 3 days by MTS assay; type: functional, cell-based
Summary of the method: (§1)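 LNCaP and MR49F cells were seeded at 3000 cells/well in RPMI 1640 with 5% charcoal-stripped serum. They were treated with 0.1 nM R1881 plus compound (0−25 μM) for 4 days; the figure legend gives 3 days. Readout was MTS tetrazolium absorbance. Growth was normalized as (sample − vehicle)/(0.1 nM R1881 − vehicle) × 100.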

[6] = tested on: MR49F; experiment: Growth inhibition of enzalutamide-resistant human MR49F cells after 3 days by MTS assay; type: functional, cell-based; summary of the method: as §1

| inhibition [1] | inhibition [2] | Stability [3] | SMILES | Activity [4] | growth inhibition (GI) [5] | growth inhibition (GI) [6] |
| --- | --- | --- | --- | --- | --- | --- |
| inactive | Dose-dependent effect | – | c1ccc(-c2csc(N3CCOCC3)n2)cc1 | – | – | – |
| inactive | Dose-dependent effect | Stable | Brc1ncn(-c2csc(N3CCOCC3)n2)c1Br | Non-toxic | Dose-dependent effect | Active |
